What was measured:
KIX H602C = KIX H602C (Mus musculus, UniProt P45481, H602C); test: LC-MS analysis of labelling of KIX H602C by disulphide fragments; format: binding
Method in brief: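 Tethering reactions of KIX H602C with ten hit disulphide fragments from the FP screen were run at increasing β-ME stringency to compare relative affinities. Mass spectrometry gave the percent of protein carrying each fragment through the disulphide.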

KIX N627C mutant = KIX N627C mutant (Mus musculus, UniProt P45481, N627C); test: LC-MS Tethering: labelling of KIX N627C by disulphide fragment; format: binding; details: 5 mM BME, 250 μM fragment
[1] = molecular target: KIX N627C / fluorescently-labeled MLL peptide (Mus musculus, UniProt P45481, N627C); details: fragment covalently associated with KIX N627C; cited from earlier work
KIX N627C / fluorescently-labeled MLL peptide, sequence (P45481 586-665 N627C limits assumed): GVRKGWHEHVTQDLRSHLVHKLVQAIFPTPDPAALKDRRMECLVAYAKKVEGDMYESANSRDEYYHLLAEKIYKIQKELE

KIX H602C, sequence (P45481 586-665 H602C limits assumed): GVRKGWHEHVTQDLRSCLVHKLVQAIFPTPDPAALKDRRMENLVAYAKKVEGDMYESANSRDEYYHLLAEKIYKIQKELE
KIX N627C mutant, sequence (P45481 586-665 N627C limits assumed): as the sequence (P45481 586-665 N627C limits assumed) above

| percent labelling of KIX (KIX H602C; 5 mM β-ME, KIX H602C, MS) | DR50 (concentration at which 50% of the KIX H602C mutant is bound by the fragment) (KIX H602C; LC-MS dose-response, result in words) | percent of KIX N627C mutant labelled (KIX N627C mutant) [%] | SMILES | inhibition of MLL binding [1] |
| --- | --- | --- | --- | --- |
| ~ 70% | lower with the fragment 3D4 than 6D11 |  | CC(=O)Nc1ccc(Cl)c(NC(=O)NCCSSCCN(C)C)c1 [3D4] |  |
|  |  | 82 | CN(C)CCSSCCC(=O)N1CCC(O)(c2ccc(Cl)c(C(F)(F)F)c2)CC1 [1A10] | effective inhibitors of MLL binding |
|  |  |  | COc1ccc2cc([C@H](C)C(=O)NCCSSCCN)ccc2c1 [1C11] | effective inhibitors of MLL binding |

— publication PMC4005387 (MedChemComm, 2014)
